{
  "source": "ChEMBL document CHEMBL1151419",
  "about": "“Antimicrobial effect of halocidin-derived peptide in a mouse model of Listeria infection” (Antimicrob Agents Chemother, 2007)",
  "key": {"Enterococcus faecium [1]": {"system": "Enterococcus faecium", "experiment": "Antimicrobial activity against vancomycin-resistant Enterococcus faecium CCARM 5029 after 18 hrs by broth microdilution assay in presence of 150 mM NaCl", "type": "functional", "details": "CCARM 5029, 18 h", "in_short": "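Same broth microdilution, but the medium was Mueller-Hinton broth supplemented with 150 mM NaCl. Inoculum 2 x 10^5 CFU/ml final. Peptide twofold series in 0.01% acetic acid (stocks 640 to 10 µg/ml). After 18 h at 37°C, MIC read as the lowest concentration with no visible growth.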"}, "Staphylococcus aureus [2]": {"system": "Staphylococcus aureus", "experiment": "Antimicrobial activity against methicillin-resistant Staphylococcus aureus CCARM 3695 treated with supernatant containing 2 mg drug incubated for 10 mins with PBS containing 50 % normal human serum centrifuged for 3 hrs by radial diffusion assay", "type": "functional, organism-based", "in_short": "(§1)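 2 mg peptide incubated 10 min at 37°C in 2 ml PBS, either serum-free or with 50% heat-treated normal human serum. Spun 3 h at 295,000 x g, 4°C. Then 5 µl of supernatant tested by radial diffusion against mid-log MRSA (4 x 10^6 CFU/ml underlay, 3 h at 37°C, overlay, overnight); clear zones measured.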"}, "Staphylococcus aureus [3]": {"system": "Staphylococcus aureus", "experiment": "Antimicrobial activity against methicillin-resistant Staphylococcus aureus CCARM 3695 treated with supernatant containing 2 mg drug incubated for 10 mins with PBS centrifuged for 3 hrs by radial diffusion assay", "type": "functional, organism-based", "in_short": "as §1"}, "Listeria monocytogenes [4]": {"system": "Listeria monocytogenes", "experiment": "Antimicrobial activity against Listeria monocytogenes ATCC 19111 infected in BALB/c mouse at 4 mg/kg, iv in presence of increasing concentration of PGN", "type": "functional, organism-based", "set-up": "dose 4 mg/kg"}, "Listeria monocytogenes [5]": {"system": "Listeria monocytogenes", "experiment": "Antimicrobial activity against Listeria monocytogenes ATCC 19111 infected in BALB/c mouse at 4 mg/kg, iv in presence of increasing concentration of pustulan", "type": "functional, organism-based", "set-up": "dose 4 mg/kg"}, "Listeria monocytogenes [6]": {"system": "Listeria monocytogenes", "experiment": "Antibacterial activity against Listeria monocytogenes ATCC 19111 in assay tube containing mixture of erythrocyte/Listeria monocytogenes cells assessed as logarithmic reduction in CFU after 30 mins", "type": "functional", "in_short": "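Washed mid-log L. monocytogenes (final 1 x 10^5 CFU/ml) was mixed with human blood cells (final 5 x 10^8 cells/ml) and peptide (final 40 µg/ml) in PBS at 37°C. A peptide-free control was included. At 10, 20 and 30 min, aliquots were plated on TSA and colonies counted after overnight growth. Blood cells were counted by hemocytometer under light microscopy.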"}, "[7]": {"experiment": "Toxicity in human erythrocytes assessed as hemolysis at 25 ug/ml relative to Triton X-100", "type": "cell-based, Erythrocyte", "details": "read-out: Activity", "in_short": "(§2)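 Peptide (20 µl) was mixed with 180 µl of a 2.5% (vol/vol) human RBC suspension in PBS and incubated 30 min at 37°C. PBS was added and samples centrifuged 3 min at 10,000 x g; supernatant A540 was read. Hemolysis was expressed relative to a peptide-free PBS blank and 1% Triton X-100 as 100%.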"}, "[8]": {"experiment": "Toxicity in human erythrocytes assessed as hemolysis at 50 ug/ml relative to Triton X-100", "type": "cell-based, Erythrocyte", "details": "read-out: Activity", "in_short": "as §2"}, "[9]": {"experiment": "Toxicity in human erythrocytes assessed as hemolysis at 100 ug/ml relative to Triton X-100", "type": "cell-based, Erythrocyte", "details": "read-out: Activity", "in_short": "as §2"}, "Listeria monocytogenes [10]": {"system": "Listeria monocytogenes", "experiment": "Antimicrobial activity against Listeria monocytogenes ATCC 19111 after 18 hrs by broth microdilution assay", "type": "functional", "details": "ATCC 19111, 18 h", "in_short": "(§3)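 Bacteria were grown overnight to stationary phase in Mueller-Hinton broth at 37°C and diluted to 2 x 10^5 CFU/ml. Line 3 used MHB plus 150 mM NaCl. Peptide stock (640 µg/ml in 0.01% acetic acid) was twofold serially diluted to 10 µg/ml, and 11 µl was added per 100 µl of cells. Turbidity was read after 18 h at 37°C; MIC was the minimum concentration visibly inhibiting growth.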"}, "Listeria monocytogenes [11]": {"system": "Listeria monocytogenes", "experiment": "Antimicrobial activity against Listeria monocytogenes ATCC 19111 after 18 hrs by broth microdilution assay in presence of 150 mM NaCl", "type": "functional", "details": "ATCC 19111, 18 h", "in_short": "as §3"}, "Enterococcus faecium [12]": {"system": "Enterococcus faecium", "experiment": "Antimicrobial activity against vancomycin-resistant Enterococcus faecium CCARM 5029 after 18 hrs by broth microdilution assay", "type": "functional", "details": "CCARM 5029, 18 h", "in_short": "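Broth microdilution (modified CLSI). Overnight stationary-phase Mueller-Hinton broth cultures diluted to 2 x 10^5 CFU/ml final. Peptide serially twofold diluted in 0.01% acetic acid (stock series 640 down to 10 µg/ml); 11 µl added to 100 µl of bacteria. After 18 h at 37°C, MIC taken as the lowest concentration preventing visible turbidity.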"}},
  "note": "Calls of active or inactive are those of the source. The calls are words filed in the database; no cut-off is given here. Bridge positions count the residues as written; N and C are the ends. Peptide text beside a SMILES is read from it. I, II: the chains in the order shown.",
  "data": [
    {"smiles": "CC(C)C[C@H](NC(=O)CNC(=O)[C@H](Cc1cnc[nH]1)NC(=O)[C@H](Cc1cnc[nH]1)NC(=O)[C@H](CC(C)C)NC(=O)[C@H](CC(C)C)NC(=O)[C@H](C)N)C(=O)N[C@@H](CC(N)=O)C(=O)N[C@@H](CSSC[C@H](NC(=O)[C@H](CC(N)=O)NC(=O)[C@H](CC(C)C)NC(=O)CNC(=O)[C@H](Cc1cnc[nH]1)NC(=O)[C@H](Cc1cnc[nH]1)NC(=O)[C@H](CC(C)C)NC(=O)[C@H](CC(C)C)NC(=O)[C@H](C)NC(=O)[C@H](CC(N)=O)NC(=O)[C@H](CC(C)C)NC(=O)[C@H](Cc1c[nH]c2ccccc12)NC(=O)[C@@H](N)CCCCN)C(=O)N[C@@H](C)C(=O)N[C@@H](CCCCN)C(=O)NCC(=O)N[C@H](C(=O)N[C@@H](CC(C)C)C(=O)N[C@@H](C)C(=O)O)C(C)C)C(=O)N[C@@H](C)C(=O)N[C@@H](CCCCN)C(=O)NCC(=O)N[C@H](C(=O)N[C@@H](CC(C)C)C(=O)N[C@@H](C)C(=O)O)C(C)C", "note": "(I: H-KWLNALLHHGLNCAKGVLA-OH / II: H-ALLHHGLNCAKGVLA-OH; disulfide I:13-II:9)", "values": [
      {"measurement": "MIC", "setting": "Enterococcus faecium [1]", "value": 8, "unit": "µg/mL"},
      {"measurement": "Activity", "setting": "Staphylococcus aureus [2]", "value": "Active"},
      {"measurement": "Activity", "setting": "Staphylococcus aureus [3]", "value": "Active"},
      {"measurement": "Activity", "setting": "Listeria monocytogenes [4]", "value": "inactive"},
      {"measurement": "Activity", "setting": "Listeria monocytogenes [5]", "value": "Active"},
      {"measurement": "Activity", "setting": "Listeria monocytogenes [6]", "value": 3},
      {"measurement": "hemolysis at 25 ug/ml", "setting": "[7]", "value": 2.3, "unit": "%"},
      {"measurement": "hemolysis at 50 ug/ml", "setting": "[8]", "value": 4.5, "unit": "%"},
      {"measurement": "hemolysis at 100 ug/ml", "setting": "[9]", "value": 8.5, "unit": "%"},
      {"measurement": "MIC", "setting": "Listeria monocytogenes [10]", "value": 4, "unit": "µg/mL"},
      {"measurement": "MIC", "setting": "Listeria monocytogenes [11]", "value": 16, "unit": "µg/mL"},
      {"measurement": "MIC", "setting": "Enterococcus faecium [12]", "value": 8, "unit": "µg/mL"}
    ]}
  ]
}
